Results as given in BindingDB's records for doi:10.1021/jm00031a021 (Tap Pharmaceuticals, 1994).
Where a SMILES comes first, the peptide text is derived from it. [ ]: non-standard residue; d: D form. The star is where a group is joined. Propanoyl(3-(4-F-phenyl)) = O=C(CCc1ccc(F)cc1)*; Propanoyl(3-(4-Cl-Ph)) = O=C(CCc1ccc(Cl)cc1)*; dPhe(4-Cl) = N[C@H](Cc1ccc(Cl)cc1)C(=O)O; d1Nal = N[C@H](Cc1cccc2ccccc12)C(=O)O; d2Nal = N[C@H](Cc1ccc2ccccc2c1)C(=O)O; Lys(iPr) = CC(C)NCCCC[C@H](N)C(=O)O; NMeY = CN[C@@H](Cc1ccc(O)cc1)C(=O)O; d3Pal = N[C@H](Cc1cccnc1)C(=O)O; pGlu = O=C1CC[C@@H](C(=O)O)N1; Nicotinoyl = O=C(c1cccnc1)*; X1 = O=C(Cc1ccc(O)cc1)*

Target: T1, Gonadotropin-releasing hormone receptor (Rattus norvegicus, UniProt P30969)
T1 sequence (P30969 whole entry): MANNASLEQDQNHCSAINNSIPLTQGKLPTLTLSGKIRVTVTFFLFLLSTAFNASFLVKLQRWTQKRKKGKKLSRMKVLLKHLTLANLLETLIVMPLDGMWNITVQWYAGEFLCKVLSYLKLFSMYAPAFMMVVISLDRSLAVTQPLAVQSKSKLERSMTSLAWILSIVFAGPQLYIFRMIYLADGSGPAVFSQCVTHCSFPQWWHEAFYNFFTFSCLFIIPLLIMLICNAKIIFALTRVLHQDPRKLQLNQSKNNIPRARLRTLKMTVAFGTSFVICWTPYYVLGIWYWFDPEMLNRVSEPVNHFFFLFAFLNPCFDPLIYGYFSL
Test: Inhibition of the in vitro binding of [125I]-labeled leuprolide to the rat pituitary luteinizing hormone releasing hormone (LHRH) receptor.
Outline: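 Rat pituitary LHRH receptor binding with 125I-labeled leuprolide as radioligand. pKI is the negative log of the analogue concentration inhibiting 50% of tracer binding. Compounds tested as TFA salts.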

Row | SMILES | Ki [nM]
1 | CCNC(=O)[C@H]1CCCN1C(=O)[C@H](CCCN=C(N)N)NC(=O)[C@H](CC(C)C)NC(=O)[C@@H](Cc1c[nH]c2ccccc12)NC(=O)[C@H](Cc1ccc(O)cc1)NC(=O)[C@@H]1CCCN1C(=O)[C@H](Cc1c[nH]c2ccccc12)NC(=O)CCc1ccc(F)cc1 | 0.832
2 | CC(C)C[C@H](NC(=O)[C@@H](CCCCNC(=O)c1cccnc1)NC(=O)[C@H](Cc1ccc(O)cc1)N(C)C(=O)[C@H](CO)NC(=O)[C@H](Cc1cccc2ccccc12)NC(=O)CCc1ccc(F)cc1)C(=O)N[C@@H](CCCCNC(C)C)C(=O)N1CCC[C@@H]1C(=O)O | 0.537
3 | CCNC(=O)[C@@H]1CCCN1C(=O)[C@H](CCCN=C(N)N)NC(=O)[C@H](CC(C)C)NC(=O)[C@@H](Cc1c[nH]c2ccccc12)NC(=O)[C@H](Cc1ccc(O)cc1)NC(=O)[C@H](CO)NC(=O)[C@H](Cc1c[nH]c2ccccc12)NC(=O)Cc1ccccc1 | 0.832
4 | CCNC(=O)[C@@H]1CCCN1C(=O)[C@H](CCCN=C(N)N)NC(=O)[C@H](CC(C)C)NC(=O)[C@@H](Cc1c[nH]c2ccccc12)NC(=O)[C@H](Cc1ccc(O)cc1)NC(=O)[C@H](CO)NC(=O)[C@H](Cc1c[nH]c2ccccc12)NC(=O)c1cc2ccccc2[nH]1 | 17
5 | CC(C)C[C@H](NC(=O)[C@@H](CCCCNC(=O)c1cccnc1)NC(=O)[C@H](Cc1ccc(O)cc1)N(C)C(=O)[C@H](CO)NC(=O)[C@@H](Cc1cccc2ccccc12)NC(=O)CCc1ccc(F)cc1)C(=O)N[C@@H](CCCCNC(C)C)C(=O)N1CCC[C@H]1C(=O)N[C@H](C)C(N)=O ({Propanoyl(3-(4-F-phenyl))}-[d1Nal]S[NMeY][dK](Nicotinoyl)L[Lys(iPr)]P[dA]-NH2) | 0.02
6 | CCNC(=O)[C@@H]1CCCN1C(=O)[C@H](CCCN=C(N)N)NC(=O)[C@H](CC(C)C)NC(=O)[C@@H](Cc1c[nH]c2ccccc12)NC(=O)[C@H](Cc1ccc(O)cc1)NC(=O)[C@H](CO)NC(=O)[C@H](Cc1c[nH]c2ccccc12)NC(=O)CCc1ccc(F)c(F)c1 | 0.052
7 | CCNC(=O)[C@H]1CCCN1C(=O)[C@H](CCCN=C(N)N)NC(=O)[C@H](CC(C)C)NC(=O)[C@@H](Cc1c[nH]c2ccccc12)NC(=O)[C@H](Cc1ccc(O)cc1)NC(=O)[C@H](CO)N(C)C(=O)[C@H](Cc1c[nH]c2ccccc12)NC(=O)CCc1ccc(F)cc1 | 0.135
8 | CCNC(=O)[C@H]1CCCN1C(=O)[C@H](CCCN=C(N)N)NC(=O)[C@H](CC(C)C)NC(=O)[C@@H](Cc1ccc(Cl)cc1)NC(=O)[C@H](Cc1ccc(O)cc1)NC(=O)[C@H](CO)NC(=O)[C@H](Cc1c[nH]c2ccccc12)NC(=O)CCc1ccc(F)cc1 | 0.018
9 | CCNC(=O)[C@H]1CCCN1C(=O)[C@H](CCCN=C(N)N)NC(=O)[C@H](CC(C)C)NC(=O)[C@@H](Cc1c[nH]c2ccccc12)NC(=O)[C@H](Cc1ccc(O)cc1)N(C)C(=O)[C@H](CO)NC(=O)[C@H](Cc1c[nH]c2ccccc12)NC(=O)CCc1ccc(F)cc1 | 0.033
10 | CCNC(=O)[C@@H]1CCCN1C(=O)[C@H](CCCN=C(N)N)NC(=O)[C@H](CC(C)C)NC(=O)[C@@H](Cc1c[nH]c2ccccc12)NC(=O)[C@H](Cc1ccc(O)cc1)NC(=O)[C@H](CO)NC(=O)[C@H](Cc1c[nH]c2ccccc12)NC(=O)Cc1ccc(O)cc1 (X1-WSY[dW]LRP-NHEt) | 0.813
11 | CC(=O)N[C@H](Cc1ccc2ccccc2c1)C(=O)N[C@H](Cc1ccc(Cl)cc1)C(=O)N[C@H](Cc1cccnc1)C(=O)N[C@@H](CO)C(=O)N(C)[C@@H](Cc1ccc(O)cc1)C(=O)N[C@H](CCCCNC(=O)c1cccnc1)C(=O)N[C@@H](CC(C)C)C(=O)N[C@@H](CCCCNC(C)C)C(=O)N1CCC[C@H]1C(=O)N[C@H](C)C(N)=O (Ac-[d2Nal][dPhe(4-Cl)][d3Pal]S[NMeY][dK](Nicotinoyl)L[Lys(iPr)]P[dA]-NH2) | 0.032
12 | CCNC(=O)[C@@H]1CCCN1C(=O)[C@H](CCCN=C(N)N)NC(=O)[C@H](CC(C)C)NC(=O)[C@@H](Cc1c[nH]c2ccccc12)NC(=O)[C@H](Cc1ccc(O)cc1)NC(=O)[C@H](CO)NC(=O)[C@@H](Cc1ccc(O)cc1)NC(=O)CCc1ccc(Cl)cc1 ({Propanoyl(3-(4-Cl-Ph))}-[dY]SY[dW]LRP-NHEt) | 0.018
13 | CCNC(=O)[C@@H]1CCCN1C(=O)[C@H](CCCN=C(N)N)NC(=O)[C@H](CC(C)C)NC(=O)[C@@H](Cc1c[nH]c2ccccc12)NC(=O)[C@H](Cc1ccc(O)cc1)NC(=O)[C@H](CO)NC(=O)[C@H](Cc1c[nH]c2ccccc12)NC(=O)c1cc2cc(F)ccc2[nH]1 | 12.3
14 | CCNC(=O)[C@H]1CCCN1C(=O)[C@H](CCCN=C(N)N)NC(=O)[C@H](CC(C)C)NC(=O)[C@@H](Cc1c[nH]c2ccccc12)NC(=O)[C@H](Cc1ccc(O)cc1)N(C)C(=O)[C@H](CO)NC(=O)[C@H](Cc1c[nH]c2ccccc12)NC(=O)CCc1ccc(Cl)cc1 | 0.071
15 | CCNC(=O)[C@@H]1CCCN1C(=O)[C@H](CCCN=C(N)N)NC(=O)[C@H](CC(C)C)NC(=O)[C@@H](Cc1c[nH]c2ccccc12)NC(=O)[C@H](Cc1ccc(O)cc1)NC(=O)[C@H](CO)NC(=O)[C@H](Cc1c[nH]c2ccccc12)NC(=O)[C@H](Cc1ccccc1)NC(=O)[C@@H]1CCC(=O)N1 ([pGlu]FWSY[dW]LRP-NHEt) | 0.025
16 | CCNC(=O)[C@@H]1CCCN1C(=O)[C@H](CCCN=C(N)N)NC(=O)[C@H](CC(C)C)NC(=O)[C@@H](Cc1c[nH]c2ccccc12)NC(=O)[C@H](Cc1ccc(O)cc1)NC(=O)[C@H](CO)NC(=O)[C@H](Cc1c[nH]c2ccccc12)NC(=O)Cc1ccc(C(F)(F)F)cc1 | 0.646
17 | CCNC(=O)[C@H]1CCCN1C(=O)[C@H](CCCN=C(N)N)NC(=O)[C@H](CC(C)C)NC(=O)[C@@H](Cc1ccc(O)cc1)NC(=O)[C@@H](Cc1ccc(O)cc1)NC(=O)[C@H](CO)NC(=O)[C@@H](Cc1c[nH]c2ccccc12)NC(=O)CCc1ccc(F)cc1 | 0.01
18 | CCNC(=O)[C@@H]1CCCN1C(=O)[C@H](CCCN=C(N)N)NC(=O)[C@H](CC(C)C)NC(=O)[C@@H](Cc1c[nH]c2ccccc12)NC(=O)[C@H](Cc1ccc(O)cc1)NC(=O)[C@H](CO)NC(=O)[C@H](Cc1c[nH]c2ccccc12)NC(=O)CCc1cccc(F)c1 | 1.35
19 | CCNC(=O)[C@@H]1CCCN1C(=O)[C@H](CCCN=C(N)N)NC(=O)[C@H](CC(C)C)NC(=O)[C@@H](Cc1c[nH]c2ccccc12)NC(=O)[C@H](Cc1ccc(O)cc1)NC(=O)[C@H](CO)NC(=O)[C@H](Cc1ccc(O)cc1)NC(=O)CCc1ccc(Cl)cc1 ({Propanoyl(3-(4-Cl-Ph))}-YSY[dW]LRP-NHEt) | 0.076
20 | CCNC(=O)[C@@H]1CCCN1C(=O)[C@H](CCCN=C(N)N)NC(=O)[C@H](CC(C)C)NC(=O)[C@@H](Cc1c[nH]c2ccccc12)NC(=O)[C@H](Cc1ccc(O)cc1)NC(=O)[C@H](CO)NC(=O)[C@@H](Cc1c[nH]c2ccccc12)NC(=O)c1cc2ccccc2[nH]1 | 0.076
21 | CCNC(=O)[C@H]1CCCN1C(=O)[C@H](CCCN=C(N)N)NC(=O)[C@H](CC(C)C)NC(=O)[C@@H](CCCCNC(=O)c1cccnc1)NC(=O)[C@H](Cc1ccc(O)cc1)NC(=O)[C@H](CO)NC(=O)[C@H](Cc1c[nH]c2ccccc12)NC(=O)CCc1ccc(F)cc1 | 0.023
22 | CCNC(=O)[C@@H]1CCCN1C(=O)[C@H](CCCN=C(N)N)NC(=O)[C@H](CC(C)C)NC(=O)[C@@H](Cc1c[nH]c2ccccc12)NC(=O)[C@H](Cc1ccc(O)cc1)NC(=O)[C@H](CO)NC(=O)[C@H](Cc1c[nH]c2ccccc12)NC(=O)CCc1ccc(F)cc1F | 0.04
23 | CCNC(=O)[C@H]1CCCN1C(=O)[C@H](CCCN=C(N)N)NC(=O)[C@H](CC(C)C)NC(=O)[C@@H](Cc1c[nH]c2ccccc12)NC(=O)[C@H](Cc1ccc(O)cc1)NC(=O)[C@H](CO)NC(=O)[C@H](Cc1c[nH]c2ccccc12)NC(=O)CCc1ccc(Cl)cc1 | 0.076
24 | CCNC(=O)[C@@H]1CCCN1C(=O)[C@H](CCCN=C(N)N)NC(=O)[C@H](CC(C)C)NC(=O)[C@@H](Cc1c[nH]c2ccccc12)NC(=O)[C@H](Cc1ccc(O)cc1)NC(=O)[C@H](CO)NC(=O)[C@H](Cc1ccc(O)cc1)NC(=O)CCc1ccc(F)cc1 | 0.022
25 | CCNC(=O)[C@H]1CCCN1C(=O)[C@H](CCCN=C(N)N)NC(=O)[C@H](CC(C)C)NC(=O)[C@@H](Cc1c[nH]c2ccccc12)NC(=O)[C@H](Cc1ccc(O)cc1)NC(=O)[C@H](CO)NC(=O)[C@H](Cc1c[nH]c2ccccc12)NC(=O)[C@@H](N)Cc1ccccc1 | 83.2
26 | CCNC(=O)[C@@H]1CCCN1C(=O)[C@H](CCCN=C(N)N)NC(=O)[C@H](CC(C)C)NC(=O)[C@@H](Cc1c[nH]c2ccccc12)NC(=O)[C@H](Cc1ccc(O)cc1)NC(=O)[C@H](CO)NC(=O)[C@H](Cc1c[nH]c2ccccc12)NC(=O)CCc1ccc(C(F)(F)F)cc1 | 0.275
27 | CCNC(=O)[C@H]1CCCN1C(=O)[C@H](CCCN=C(N)N)NC(=O)[C@H](CC(C)C)NC(=O)[C@@H](Cc1ccc(O)cc1)NC(=O)[C@@H](Cc1ccc(O)cc1)NC(=O)[C@H](CO)NC(=O)[C@H](Cc1c[nH]c2ccccc12)NC(=O)CCc1ccc(F)cc1 | 0.038
